In the M2OR odorant receptor database:
Residue numbers refer to the chain shown, from its start.

Legend:
Settings in all cases: stereoisomer not certain
[1] = molecular target: T1, OR2A12 (Homo sapiens) (UniProt Q8NGT7)
T1 sequence (whole entry): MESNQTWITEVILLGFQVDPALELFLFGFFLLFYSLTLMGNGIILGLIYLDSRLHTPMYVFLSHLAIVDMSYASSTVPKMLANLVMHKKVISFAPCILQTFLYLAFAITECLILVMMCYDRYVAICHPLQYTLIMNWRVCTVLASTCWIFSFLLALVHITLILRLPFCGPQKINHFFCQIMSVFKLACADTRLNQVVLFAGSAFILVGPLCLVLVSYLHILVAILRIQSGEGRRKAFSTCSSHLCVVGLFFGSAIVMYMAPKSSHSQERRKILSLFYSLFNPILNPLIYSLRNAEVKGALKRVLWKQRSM
Outline: (§1)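 Values were gathered from published papers (main text and supplementary material), with extra details requested from the original authors when needed, and checked for typos and inconsistencies. Each receptor–molecule pair is called responsive (active) if the original authors judged the measured signal statistically different from baseline, and non-responsive (inactive) otherwise. Assay methods varied by source, often transient mammalian cell-line luciferase assays. Recorded details include cell line, G-protein, co-transfected protein and tags.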

[2] = molecular target: T2, OR2A14 (Homo sapiens) (UniProt Q96R47)
T2 sequence (whole entry): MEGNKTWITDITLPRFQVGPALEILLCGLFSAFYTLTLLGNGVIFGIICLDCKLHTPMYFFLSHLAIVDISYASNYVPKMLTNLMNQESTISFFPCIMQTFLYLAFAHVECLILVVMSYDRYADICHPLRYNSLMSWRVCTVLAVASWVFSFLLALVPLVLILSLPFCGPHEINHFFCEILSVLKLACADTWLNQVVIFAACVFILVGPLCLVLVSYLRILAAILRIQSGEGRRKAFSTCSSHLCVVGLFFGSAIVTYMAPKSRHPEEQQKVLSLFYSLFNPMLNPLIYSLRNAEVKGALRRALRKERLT
Outline: as §1

[3] = molecular target: T3, OR2A2 (Homo sapiens) (UniProt Q6IF42)
T3 sequence (whole entry): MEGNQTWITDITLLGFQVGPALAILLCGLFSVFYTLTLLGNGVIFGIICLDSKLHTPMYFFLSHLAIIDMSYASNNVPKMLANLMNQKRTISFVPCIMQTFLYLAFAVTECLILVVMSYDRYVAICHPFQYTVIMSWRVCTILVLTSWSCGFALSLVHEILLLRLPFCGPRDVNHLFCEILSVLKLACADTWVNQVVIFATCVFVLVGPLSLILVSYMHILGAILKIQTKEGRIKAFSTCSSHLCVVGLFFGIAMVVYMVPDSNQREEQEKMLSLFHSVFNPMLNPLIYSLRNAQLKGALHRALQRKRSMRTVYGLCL
Outline: as §1

[4] = molecular target: T4, OR2A25 (Homo sapiens) (UniProt A4D2G3)
T4 sequence (whole entry): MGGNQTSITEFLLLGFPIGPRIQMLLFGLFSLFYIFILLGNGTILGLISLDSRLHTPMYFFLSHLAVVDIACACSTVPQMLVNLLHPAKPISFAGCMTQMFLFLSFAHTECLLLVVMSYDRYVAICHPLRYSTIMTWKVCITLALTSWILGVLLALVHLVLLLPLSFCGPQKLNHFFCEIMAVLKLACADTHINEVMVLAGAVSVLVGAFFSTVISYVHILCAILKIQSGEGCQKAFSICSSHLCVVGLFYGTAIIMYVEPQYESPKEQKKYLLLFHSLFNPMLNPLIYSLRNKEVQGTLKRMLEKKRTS
Outline: as §1

[5] = molecular target: T5, OR2A4 (Homo sapiens) (UniProt O95047)
T5 sequence (whole entry): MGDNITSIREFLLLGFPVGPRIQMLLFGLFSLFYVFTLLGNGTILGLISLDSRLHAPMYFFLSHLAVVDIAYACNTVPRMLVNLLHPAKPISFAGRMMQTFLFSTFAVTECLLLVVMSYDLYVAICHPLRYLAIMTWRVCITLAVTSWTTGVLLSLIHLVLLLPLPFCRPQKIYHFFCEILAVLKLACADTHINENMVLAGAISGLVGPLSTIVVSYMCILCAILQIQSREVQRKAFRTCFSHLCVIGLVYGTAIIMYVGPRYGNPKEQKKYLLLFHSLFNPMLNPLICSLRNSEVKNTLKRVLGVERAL
Outline: as §1

[6] = molecular target: T6, OR2A5 (Homo sapiens) (UniProt Q96R48)
T6 sequence (whole entry): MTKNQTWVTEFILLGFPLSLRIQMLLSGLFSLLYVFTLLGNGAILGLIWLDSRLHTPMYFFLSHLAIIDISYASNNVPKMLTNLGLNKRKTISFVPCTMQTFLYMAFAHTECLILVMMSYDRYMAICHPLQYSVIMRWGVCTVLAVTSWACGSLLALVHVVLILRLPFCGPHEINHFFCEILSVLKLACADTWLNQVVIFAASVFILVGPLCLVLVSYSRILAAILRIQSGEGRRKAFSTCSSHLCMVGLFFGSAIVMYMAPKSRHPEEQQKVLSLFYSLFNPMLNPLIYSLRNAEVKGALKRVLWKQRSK
Outline: as §1

[7] = molecular target: T7, OR2A7 (Homo sapiens) (UniProt Q96R45)
T7 sequence (whole entry): T5 sequence (whole entry) with R9T, R238C, V250F
Outline: as §1

[8] = molecular target: T8, OR2AE1 (Homo sapiens) (UniProt Q8NHA4)
T8 sequence (whole entry): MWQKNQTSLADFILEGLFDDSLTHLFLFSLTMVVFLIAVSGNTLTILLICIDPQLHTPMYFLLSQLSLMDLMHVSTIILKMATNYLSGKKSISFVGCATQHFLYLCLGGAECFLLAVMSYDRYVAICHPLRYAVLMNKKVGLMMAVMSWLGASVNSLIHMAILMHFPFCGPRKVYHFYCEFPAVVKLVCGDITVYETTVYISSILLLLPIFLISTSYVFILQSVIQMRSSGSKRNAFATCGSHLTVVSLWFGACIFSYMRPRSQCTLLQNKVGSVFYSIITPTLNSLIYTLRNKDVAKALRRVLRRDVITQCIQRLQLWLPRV
Outline: as §1

[9] = molecular target: T9, OR2AG1 (Homo sapiens) (UniProt Q9H205)
T9 sequence (whole entry): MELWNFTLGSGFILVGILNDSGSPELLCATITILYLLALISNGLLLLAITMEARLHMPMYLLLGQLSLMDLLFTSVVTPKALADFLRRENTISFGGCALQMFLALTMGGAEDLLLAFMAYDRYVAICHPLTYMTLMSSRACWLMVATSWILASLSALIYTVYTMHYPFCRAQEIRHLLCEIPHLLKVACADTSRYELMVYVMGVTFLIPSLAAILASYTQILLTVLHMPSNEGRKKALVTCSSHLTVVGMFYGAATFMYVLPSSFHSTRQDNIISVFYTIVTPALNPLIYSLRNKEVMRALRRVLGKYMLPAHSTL
Outline: as §1

[10] = molecular target: T10, OR2AG2 (Homo sapiens) (UniProt A6NM03)
T10 sequence (whole entry): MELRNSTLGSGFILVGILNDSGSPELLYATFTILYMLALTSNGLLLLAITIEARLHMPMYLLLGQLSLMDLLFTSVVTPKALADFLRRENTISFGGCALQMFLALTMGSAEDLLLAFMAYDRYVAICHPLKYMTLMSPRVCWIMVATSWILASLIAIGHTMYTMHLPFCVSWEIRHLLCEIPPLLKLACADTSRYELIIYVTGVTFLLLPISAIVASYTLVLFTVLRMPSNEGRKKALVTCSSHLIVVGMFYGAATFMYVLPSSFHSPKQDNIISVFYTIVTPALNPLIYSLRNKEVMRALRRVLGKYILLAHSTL
Outline: as §1

[11] = molecular target: T11, OR2AJ1 (Homo sapiens) (UniProt Q8NGZ0)
T11 sequence (whole entry): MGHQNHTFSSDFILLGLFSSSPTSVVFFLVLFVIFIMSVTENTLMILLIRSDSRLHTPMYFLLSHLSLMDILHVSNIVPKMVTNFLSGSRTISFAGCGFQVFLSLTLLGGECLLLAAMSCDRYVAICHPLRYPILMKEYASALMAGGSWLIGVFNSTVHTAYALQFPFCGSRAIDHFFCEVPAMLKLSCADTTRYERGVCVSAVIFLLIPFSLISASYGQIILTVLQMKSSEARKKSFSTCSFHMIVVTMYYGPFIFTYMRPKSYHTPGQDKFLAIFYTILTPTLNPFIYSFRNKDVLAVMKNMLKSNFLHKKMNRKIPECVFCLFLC
Outline: as §1

[12] = molecular target: T12, OR2AK2 (Homo sapiens) (UniProt Q8NG84)
T12 sequence (whole entry): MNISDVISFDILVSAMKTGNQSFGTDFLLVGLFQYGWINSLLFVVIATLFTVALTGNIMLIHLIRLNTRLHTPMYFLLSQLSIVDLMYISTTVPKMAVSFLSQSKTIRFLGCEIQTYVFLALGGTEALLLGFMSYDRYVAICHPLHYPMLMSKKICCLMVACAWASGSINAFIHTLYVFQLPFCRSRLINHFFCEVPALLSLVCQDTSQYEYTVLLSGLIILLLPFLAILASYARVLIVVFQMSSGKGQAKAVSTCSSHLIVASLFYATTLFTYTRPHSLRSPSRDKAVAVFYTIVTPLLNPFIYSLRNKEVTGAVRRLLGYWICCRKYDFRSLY
Outline: as §1

[13] = molecular target: T13, OR2AP1 (Homo sapiens) (UniProt Q8NGE2)
T13 sequence (whole entry): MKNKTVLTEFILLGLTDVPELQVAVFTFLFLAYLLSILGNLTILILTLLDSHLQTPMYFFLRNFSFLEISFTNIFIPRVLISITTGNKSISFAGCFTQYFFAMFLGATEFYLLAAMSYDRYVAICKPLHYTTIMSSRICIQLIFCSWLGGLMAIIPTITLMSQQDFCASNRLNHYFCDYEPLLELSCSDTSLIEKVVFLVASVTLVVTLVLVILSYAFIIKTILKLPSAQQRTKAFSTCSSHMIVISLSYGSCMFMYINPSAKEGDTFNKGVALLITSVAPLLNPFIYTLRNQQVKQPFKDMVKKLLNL
Outline: as §1

[14] = molecular target: T14, OR2AT4 (Homo sapiens) (UniProt A6NND4)
T14 sequence (whole entry): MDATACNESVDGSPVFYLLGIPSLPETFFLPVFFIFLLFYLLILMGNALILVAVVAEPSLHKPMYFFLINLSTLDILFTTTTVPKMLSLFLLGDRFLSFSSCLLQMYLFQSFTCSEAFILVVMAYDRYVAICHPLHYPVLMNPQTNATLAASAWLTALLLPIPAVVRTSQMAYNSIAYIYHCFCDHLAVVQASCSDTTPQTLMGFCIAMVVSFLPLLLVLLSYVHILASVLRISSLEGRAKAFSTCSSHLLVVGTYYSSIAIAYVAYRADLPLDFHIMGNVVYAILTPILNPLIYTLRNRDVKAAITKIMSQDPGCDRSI
Outline: as §1

[15] = molecular target: T15, OR2B11 (Homo sapiens) (UniProt Q5JQS5)
T15 sequence (whole entry): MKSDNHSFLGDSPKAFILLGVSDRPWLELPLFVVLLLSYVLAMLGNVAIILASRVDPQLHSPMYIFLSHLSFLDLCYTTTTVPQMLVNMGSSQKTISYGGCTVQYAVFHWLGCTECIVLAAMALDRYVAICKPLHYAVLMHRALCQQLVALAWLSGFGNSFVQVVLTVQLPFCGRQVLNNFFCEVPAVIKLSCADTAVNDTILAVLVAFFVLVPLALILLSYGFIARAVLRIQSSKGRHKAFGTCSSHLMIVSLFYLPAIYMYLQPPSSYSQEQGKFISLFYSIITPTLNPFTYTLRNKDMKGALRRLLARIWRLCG
Outline: as §1

[16] = molecular target: T16, OR2B2 (Homo sapiens) (UniProt Q9GZK3)
T16 sequence (whole entry): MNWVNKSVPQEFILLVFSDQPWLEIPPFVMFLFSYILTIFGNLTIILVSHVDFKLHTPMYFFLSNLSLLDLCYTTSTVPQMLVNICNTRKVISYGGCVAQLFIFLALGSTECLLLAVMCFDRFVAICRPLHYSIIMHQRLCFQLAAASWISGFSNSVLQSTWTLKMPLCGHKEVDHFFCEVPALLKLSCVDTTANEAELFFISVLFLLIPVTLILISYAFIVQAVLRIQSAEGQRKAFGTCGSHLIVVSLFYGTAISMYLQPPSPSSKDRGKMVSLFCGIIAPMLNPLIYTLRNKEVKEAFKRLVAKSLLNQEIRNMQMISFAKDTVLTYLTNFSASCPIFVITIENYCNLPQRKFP
Outline: as §1

Measured: odorant receptor agonist call

CC1CCCCCCCCCCCCC(=O)C1 (stereo not drawn)
inactive: all assays above

CCCCCCCCCC(=O)OCC
inactive: [7]

CCCCCC(=O)C(C)C(C)=O (stereo not drawn)
inactive: all assays above

CCCCCCCCCCCCCC(=O)OC
inactive: [7]

CCCCC(=O)C(C)=O
inactive: [7]

CC(CO)CS (stereo not drawn)
inactive: all assays above

CCCCC(S)C(C)CO (stereo not drawn)
inactive: all assays above

CC(C)=CCCC(C)=CCO
inactive: [7]
